Rows were chosen to be rich in hits. Some 2% of all compounds tested hit in one or more screens of this group.
M1 ag: human M1 muscarinic receptor agonism | P11229 | CHO-K1 hM1, Fluo-8 calcium fluorescence, agonist mode; 0% DMSO, 100% acetylcholine EC100 | activation, % at 3 µM | 360,000 compounds, 0.33% hits;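 active = activation above the run's mean compound activation plus 3 SD, cut at about 16% in these data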;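 also: peak over basal fluorescence ratio within a 140 s kinetic read after compound addition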
M5 antag: antagonists of human muscarinic M5 receptor (CHRM5) | P08912 | CHO-hM5 cells, Fluo-8 calcium fluorescence, ACh EC80 | inhibition, % at 3 µM | 360,000 compounds, 0.59% hits | AID 624040;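 active = inhibition above a per-plate cutoff, the mean of that plate's test compounds plus 3 SD, cut at about 27% in these data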
Target sequence (P08912 whole entry, looked up): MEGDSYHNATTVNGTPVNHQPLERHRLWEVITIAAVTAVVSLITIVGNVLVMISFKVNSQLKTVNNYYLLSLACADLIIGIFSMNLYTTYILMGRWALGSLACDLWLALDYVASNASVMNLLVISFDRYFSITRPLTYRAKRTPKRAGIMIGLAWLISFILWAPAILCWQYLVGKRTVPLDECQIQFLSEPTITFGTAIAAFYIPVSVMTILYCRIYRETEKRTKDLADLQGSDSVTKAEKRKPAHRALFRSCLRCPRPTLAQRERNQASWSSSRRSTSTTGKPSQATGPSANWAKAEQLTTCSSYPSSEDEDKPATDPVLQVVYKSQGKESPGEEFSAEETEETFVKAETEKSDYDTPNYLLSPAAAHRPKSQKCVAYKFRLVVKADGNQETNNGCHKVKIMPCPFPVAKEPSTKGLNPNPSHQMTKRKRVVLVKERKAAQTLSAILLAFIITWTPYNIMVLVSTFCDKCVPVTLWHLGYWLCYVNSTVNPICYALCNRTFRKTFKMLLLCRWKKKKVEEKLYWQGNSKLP
M1 antag: blocks human M1 muscarinic receptor; P11229; CHO-K1 hM1, Fluo-8 calcium fluorescence, ACh EC80 antagonist; inhibition, % at 3 µM; 360,000 compounds, 1.3% hits; AID 588852;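 active = percent inhibition above its own plate's cutoff, namely the mean of that plate's compound wells plus 3 SD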;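 also: peak over basal fluorescence ratio during 140 s after agonist addition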
M5 PAM: potentiates acetylcholine response at human M5 receptor; P08912; CHO-K1 hM5, Fluo-8 calcium, ACh EC20 PAM; 0% = ACh EC20, 100% = ACh EC100; activation, % at 3 µM; 360,000 compounds, 0.3% hits;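 active = activation above the run cutoff, the mean activation of all test compounds plus 3 SD, cut at about 18% in these data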
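system = human M5 receptor in CHO-K1 cells | reagent = EC20 acetylcholine as agonist stimulus | compound dosing = single-point, 3 µM nominal | incubation = Fluo-8 loading 80 min at 37 °C plus 30 min room temperature | detection = Fluo-8 calcium dye fluorescence, kinetic read | benchmarks = low control EC20 acetylcholine (0%), high control EC100 acetylcholine (100%)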
M1 PAM: human CHRM1 positive allosteric modulation; P11229; CHO-K1 hM1, Fluo-8 calcium fluorescence, ACh EC20; 0% = ACh EC20, 100% = maximal ACh; activation, % at 3 µM; 360,000 compounds, 0.088% hits; AID 588819; in the data active = activation above about 19%, passing the limit was not always enough
M5 ag: CHRM5 agonism in calcium assay; P08912; CHO-K1 hM5 cells, Fluo-8 calcium fluorescence; 0% DMSO wells, 100% maximal acetylcholine response; 360,000 compounds, 0.19% hits; activation, % at 3 µM;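 active = activation above the run's mean over test compounds plus 3 SD, cut at about 23% in these data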;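 also: signal is peak over basal fluorescence ratio across the kinetic read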
Numbers stand for hits; – = inactive; · = not tested or not shown.

SMILES | M1 ag | M5 antag | M1 antag | M5 PAM | M1 PAM | M5 ag
O=c1[nH]c(=O)n(Cc2ccccc2)c(O)c1C=NCCN1CCNCC1 | – | – | 33 | – | – | –
C=CCn1c(O)c(C=NCCN2CCNCC2)c(=O)[nH]c1=O | – | – | – | – | – | –
O=c1[nH]c(=S)n(-c2ccccc2)c(O)c1C=NCCN1CCNCC1 | – | – | – | – | – | –
C[N+]12CCC(CC1)C(C(O)(c1cccc(Cl)c1)c1cccc(Cl)c1)C2 (centres undefined) | – | 74 | 97 | – | – | –
CN1C2CCC1CC(OC(=O)c1ccc(Cl)cc1)C2 (centres undefined) | – | 32 | 77 | – | – | –
Clc1ccc(CNC2CN3CCC2CC3)cc1 (centres undefined) | – | – | – | – | – | –
CC(=O)c1ccc(-c2ccccc2)cc1 | – | – | – | – | – | –
COc1cccc(C(c2nnnn2-c2ccc3c(c2)OCCO3)N2CCC(n3c(=O)[nH]c4ccccc43)CC2)c1OC (centres undefined) | 20 | – | – | – | – | 30
O=c1cc(C(F)(F)F)c2cc3c4c(c2o1)CCCN4CCC3 | 120 | 52 | 67 | – | – | 71
c1cc2c(cc1CCNC1C3CC4CC(C3)CC1C4)OCO2 (centres undefined) | – | – | – | – | – | –
O=c1[nH]c(=S)n(-c2ccccc2Cl)c(O)c1C=NCCN1CCNCC1 | 39 | – | – | – | – | –
Cc1cc(C)cc(NC2=NCCCS2)c1 | – | – | – | – | – | –
Cc1[nH]c2ccccc2c1CCCNC1CCCCC1 | – | – | – | – | – | –
CCCCCSc1cc(OC)c(CCN(C)C)cc1OC | – | – | 49 | – | – | –
CN(CC1COc2ccccc2O1)c1nc(-c2cccnc2)nc2ccccc12 (centres undefined) | – | – | 30 | – | – | –
COC(=O)C1=C(c2cccc(C#N)c2)C[C@@H]2CC[C@H]1N2C(=O)N1CCCC1 | – | – | – | – | – | –
O=C(C[N+]12CCC(CC1)C(OC(=O)c1ccccc1)C2)c1ccc([N+](=O)[O-])cc1 (centres undefined) | – | – | – | – | – | –
N=c1sccn1Cc1ccccc1F | 17 | – | – | – | – | –
CC(C)(C)n1nnnc1C(c1ccnc2ccccc12)N1CCC2(CC1)C(=O)NCN2c1ccccc1 (centres undefined) | – | – | – | – | – | –
CCOc1ccc(C(=O)OC2CC3CCC(C2)N3C)cc1 (centres undefined) | – | – | – | – | – | –
CCC(CO)(C(=O)OC1C[N+]2(C)CCC1CC2)c1ccccc1 (centres undefined) | – | 99 | 99 | – | – | –
Oc1cccc2nc3ccccc3nc12 | – | – | – | – | – | –
Cc1ccc2c(c1)C1C[N+](C)(CC(=O)c3ccc(Cl)cc3Cl)CCC1N2C(=O)c1ccc(F)cc1 (centres undefined) | – | – | 34 | – | – | –
CSCCC(c1nnnn1-c1ccc2c(c1)OCCO2)N1CCC(n2c(=O)[nH]c3ccccc32)CC1 (centres undefined) | – | – | – | – | – | –
C=CC12CN(C)C3C4COC(CC41)C1(C(=O)Nc4ccccc41)C32 (centres undefined) | – | – | – | – | – | –
SMILES | M1 ag | M5 antag | M1 antag | M5 PAM | M1 PAM | M5 ag
Clc1ccc(OCC#CCN2CCCC2)cc1 | – | 31 | 32 | – | – | –
Cc1ccc(CN2CCN(Cc3ccccc3F)CC2)cc1 | – | – | – | 26 | – | –
CCC1([N+](=O)[O-])COP(N)(=O)OC1 (centres undefined) | – | – | – | – | – | –
O=C(c1ccc(Cl)cc1)C1CCCN(Cc2cccc3cnccc23)C1 (centres undefined) | – | 48 | 70 | – | – | –
CC1=C(O)C(=O)C=C2C1=CC=C1C2(C)CCC2(C)C3CC(C)(C(=O)O)CCC3(C)CCC12C (centres undefined) | – | 37 | – | – | – | –
C[N+]1(C)C2CCC1CC(OC(=O)C(CO)c1ccccc1)C2 (centres undefined) | – | 99 | 101 | – | – | –
CCn1ccnc1CN1CCCC(C(=O)c2cc(C)c(OC)c(C)c2)C1 (centres undefined) | – | – | 38 | – | – | –
COC(=O)C1=C(c2ccc(OCc3ccccc3)cc2)C[C@@H]2CC[C@H]1N2C(=O)NCc1ccccc1C(F)(F)F | – | – | – | – | – | –
CC(Cc1ccccc1Sc1ccccc1O)N(C)C (centres undefined) | – | 99 | 98 | – | – | –
CN1CCC(N(C)c2nc(-c3ccc([N+](=O)[O-])cc3)nc3ccccc23)CC1 | – | – | – | – | – | –
Cc1cc(C(=O)OC(C)C(=O)Nc2ccccc2)c(C)n1C1CC1 (centres undefined) | – | – | – | – | – | –
Cc1ccccc1CC(=O)N(CCN(C)C)CC1CCCN(Cc2ccccc2F)C1 (centres undefined) | – | – | – | – | – | –
Cc1ccc2c(c1)c(=O)c1c3n2CCN(CC2CO2)C3CC1 (centres undefined) | – | – | – | – | – | –
CCOP(=S)(OCC)SCSP(=S)(OCC)OCC | – | – | – | – | – | –
Nc1ccc(CCN2CCN(c3cccc(C(F)(F)F)c3)CC2)cc1 | – | – | – | – | – | –
COc1ccccc1OCC#CCN1CCOCC1 | – | – | – | – | – | –
c1cncc(CNCCN2CCNCC2)c1 | – | – | – | – | – | –
FC(F)(F)c1ccc2c(c1)N(CCCN1CCN(CCCl)CC1)c1ccccc1S2 | – | – | 42 | – | – | –
C[N+](C)(C)Cc1ccccc1 | 76 | 65 | – | – | – | 89
O=C(c1ccc2c(c1)OCO2)C1CCCN(Cc2ccc(F)c(F)c2)C1 (centres undefined) | – | – | 70 | – | – | –
COc1ccc(-n2nnnc2C(c2cccc(OC)c2OC)N2CCC(n3c(=O)[nH]c4ccccc43)CC2)cc1 (centres undefined) | 23 | – | – | – | – | –
O=C(c1ccc(Cl)cc1)C1CCCN(Cc2ccc3ncccc3c2)C1 (centres undefined) | – | – | 81 | – | – | –
CCCC(CCC)C(=O)OC[N+](C)(C)CCOC(=O)C(O)(c1ccccc1)C1CCCC1 (centres undefined) | – | 99 | 99 | – | – | –
CC1CCC(NCCc2ccc3c(c2)OCO3)CC1 (centres undefined) | – | – | 34 | – | – | –

Source: PubChem
